Assay results: ChEMBL document CHEMBL1138520, “Molecular and conformational determinants of pituitary adenylate cyclase-activating polypeptide (PACAP) for activation of the PAC1 receptor” (J Med Chem, 2009)
The source made the active and inactive calls. No cut-off for these calls is given here. Where a SMILES comes first, the peptide text is derived from it. [ ]: non-standard residue; d: D form. ξ: configuration not given here. ξTiq(1-COOH) = O=C(O)C1NCCc2ccccc21; ξTic = O=C(O)C1Cc2ccccc2CN1

Experiments:
[1] = molecular target: T1, Pituitary adenylate cyclase-activating polypeptide type I receptor (Homo sapiens, UniProt P41586); assay: Agonist activity at human recombinant PAC1 receptor expressed in CHO cells assessed as PACAP38-induced calcium mobilization at 1 uM by FLIPR assay; format: functional, cell-based
Target sequence in this assay (P41586 whole entry): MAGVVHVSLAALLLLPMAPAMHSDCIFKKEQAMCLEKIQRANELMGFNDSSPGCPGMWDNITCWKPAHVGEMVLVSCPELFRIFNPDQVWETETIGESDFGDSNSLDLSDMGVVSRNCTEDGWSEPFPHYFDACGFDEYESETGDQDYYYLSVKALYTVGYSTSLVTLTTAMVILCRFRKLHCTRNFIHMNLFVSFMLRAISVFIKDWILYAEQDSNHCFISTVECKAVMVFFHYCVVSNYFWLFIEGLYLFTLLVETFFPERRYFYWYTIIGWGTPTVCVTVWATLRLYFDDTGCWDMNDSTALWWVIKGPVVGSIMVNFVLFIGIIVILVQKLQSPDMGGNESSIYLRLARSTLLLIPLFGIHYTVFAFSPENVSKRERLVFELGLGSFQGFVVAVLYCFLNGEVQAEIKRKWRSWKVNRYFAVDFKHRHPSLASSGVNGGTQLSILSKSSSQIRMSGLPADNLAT

[2] = molecular target: T1, Pituitary adenylate cyclase-activating polypeptide type I receptor; assay: Displacement of [125I]Ac-PACAP27 from human recombinant PAC1 receptor expressed in CHO cells by gamma- counter; format: cell-based
Target sequence in this assay (P41586 whole entry): as above

[3] = molecular target: T1, Pituitary adenylate cyclase-activating polypeptide type I receptor; assay: Agonist activity at human recombinant PAC1 receptor expressed in CHO cells assessed as PACAP38-induced calcium mobilization at 1 uM by FLIPR assay relative to PACAP38; format: functional, cell-based
Target sequence in this assay (P41586 21-468 limits assumed): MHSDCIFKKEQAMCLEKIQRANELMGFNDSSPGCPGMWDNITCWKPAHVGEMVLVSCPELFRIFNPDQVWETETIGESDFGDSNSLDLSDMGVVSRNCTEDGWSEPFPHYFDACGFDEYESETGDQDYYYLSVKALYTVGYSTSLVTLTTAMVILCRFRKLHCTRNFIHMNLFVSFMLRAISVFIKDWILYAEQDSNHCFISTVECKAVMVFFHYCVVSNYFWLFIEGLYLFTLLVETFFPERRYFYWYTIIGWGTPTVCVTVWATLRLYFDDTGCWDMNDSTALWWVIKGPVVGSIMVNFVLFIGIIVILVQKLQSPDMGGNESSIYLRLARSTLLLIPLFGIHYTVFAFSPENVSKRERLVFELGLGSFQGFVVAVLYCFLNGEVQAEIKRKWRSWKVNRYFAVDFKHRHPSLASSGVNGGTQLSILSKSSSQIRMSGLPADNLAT

[4] = molecular target: T1, Pituitary adenylate cyclase-activating polypeptide type I receptor; assay: Agonist activity at human recombinant PAC1 receptor expressed in CHO cells assessed as PACAP38-induced calcium mobilization by FLIPR assay relative to PACAP38; format: functional, cell-based
Outline: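 CHO cells stably expressing recombinant human PAC1, plated 24 h before assay, loaded with fluo-4 AM for 60 min at 37 °C in the dark, then rinsed into HBSS for 15 min at 37 °C. Peptide was added 18 s into a 150 s read (ex 480/em 525 nm), at final concentrations of 1 × 10-12 to 1 × 10^-5 M. Response was normalised to 1 × 10^-5 M PACAP38 on each plate. EC50 and efficacy came from nonlinear regression; 4-10 independent assays in duplicate.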
Target sequence in this assay (P41586 21-468 limits assumed): as above

[5] = molecular target: T1, Pituitary adenylate cyclase-activating polypeptide type I receptor; assay: Agonist activity at human recombinant PAC1 receptor expressed in CHO cells assessed as PACAP38-induced calcium mobilization by FLIPR assay; format: functional, cell-based
Outline: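 CHO cells stably expressing recombinant human PAC1, plated 24 h before assay, loaded with fluo-4 AM for 60 min at 37 °C in the dark, then rinsed into HBSS for 15 min at 37 °C. EC50 and efficacy came from nonlinear regression; 4-10 independent assays in duplicate.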
Target sequence in this assay (P41586 whole entry): as the sequence (P41586 whole entry) above

| EC50 [1] | IC50 [2] [nM] | Emax [3] | Emax [4] [%] | EC50 [5] [nM] | Structure (SMILES) |
| --- | --- | --- | --- | --- | --- |
| Not Active | 1550 | inactive |  |  | CC[C@H](C)[C@H](NC(=O)CNC(=O)[C@H](CC(=O)O)NC(=O)[C@H](CO)NC(=O)[C@@H](N)Cc1cnc[nH]1)C(=O)N1CCc2ccccc2C1C(=O)N[C@H](C(=O)N[C@@H](CC(=O)O)C(=O)N[C@@H](CO)C(=O)N[C@@H](Cc1ccc(O)cc1)C(=O)N[C@@H](CO)C(=O)N[C@@H](CCCNC(=N)N)C(=O)N[C@@H](Cc1ccc(O)cc1)C(=O)N[C@@H](CCCNC(=N)N)C(=O)N[C@@H](CCCCN)C(=O)N[C@@H](CCC(N)=O)C(=O)N[C@@H](CCSC)C(=O)N[C@@H](C)C(=O)N[C@H](C(=O)N[C@@H](CCCCN)C(=O)N[C@@H](CCCCN)C(=O)N[C@@H](Cc1ccc(O)cc1)C(=O)N[C@@H](CC(C)C)C(=O)N[C@@H](C)C(=O)N[C@@H](C)C(=O)N[C@H](C(=O)N[C@@H](CC(C)C)C(=O)NCC(=O)N[C@@H](CCCCN)C(=O)N[C@@H](CCCNC(=N)N)C(=O)N[C@@H](Cc1ccc(O)cc1)C(=O)N[C@@H](CCCCN)C(=O)N[C@@H](CCC(N)=O)C(=O)N[C@@H](CCCNC(=N)N)C(=O)N[C@H](C(=O)N[C@@H](CCCCN)C(=O)N[C@@H](CC(N)=O)C(=O)N[C@@H](CCCCN)C(N)=O)C(C)C)C(C)C)C(C)C)[C@@H](C)O (some centres undefined) (H-HSDGI[ξTiq(1-COOH)]TDSYSRYRKQMAVKKYLAAVLGKRYKQRVKNK-NH2) |
|  | 951 |  | 93.2 | 1840 | CC[C@H](C)[C@H](NC(=O)CNC(=O)[C@H](CC(=O)O)NC(=O)[C@H](CO)NC(=O)[C@@H](N)Cc1cnc[nH]1)C(=O)N[C@H](Cc1ccccc1)C(=O)N[C@H](C(=O)N[C@@H](CC(=O)O)C(=O)N[C@@H](CO)C(=O)N[C@@H](Cc1ccc(O)cc1)C(=O)N[C@@H](CO)C(=O)N[C@@H](CCCNC(=N)N)C(=O)N[C@@H](Cc1ccc(O)cc1)C(=O)N[C@@H](CCCNC(=N)N)C(=O)N[C@@H](CCCCN)C(=O)N[C@@H](CCC(N)=O)C(=O)N[C@@H](CCSC)C(=O)N[C@@H](C)C(=O)N[C@H](C(=O)N[C@@H](CCCCN)C(=O)N[C@@H](CCCCN)C(=O)N[C@@H](Cc1ccc(O)cc1)C(=O)N[C@@H](CC(C)C)C(=O)N[C@@H](C)C(=O)N[C@@H](C)C(=O)N[C@H](C(=O)N[C@@H](CC(C)C)C(=O)NCC(=O)N[C@@H](CCCCN)C(=O)N[C@@H](CCCNC(=N)N)C(=O)N[C@@H](Cc1ccc(O)cc1)C(=O)N[C@@H](CCCCN)C(=O)N[C@@H](CCC(N)=O)C(=O)N[C@@H](CCCNC(=N)N)C(=O)N[C@H](C(=O)N[C@@H](CCCCN)C(=O)N[C@@H](CC(N)=O)C(=O)N[C@@H](CCCCN)C(N)=O)C(C)C)C(C)C)C(C)C)[C@@H](C)O |
|  | 1420 |  | 69.6 | 4010 | CC[C@H](C)[C@H](NC(=O)CNC(=O)[C@H](CC(=O)O)NC(=O)[C@H](CO)NC(=O)[C@@H](N)Cc1cnc[nH]1)C(=O)N1Cc2ccccc2CC1C(=O)N[C@H](C(=O)N[C@@H](CC(=O)O)C(=O)N[C@@H](CO)C(=O)N[C@@H](Cc1ccc(O)cc1)C(=O)N[C@@H](CO)C(=O)N[C@@H](CCCNC(=N)N)C(=O)N[C@@H](Cc1ccc(O)cc1)C(=O)N[C@@H](CCCNC(=N)N)C(=O)N[C@@H](CCCCN)C(=O)N[C@@H](CCC(N)=O)C(=O)N[C@@H](CCSC)C(=O)N[C@@H](C)C(=O)N[C@H](C(=O)N[C@@H](CCCCN)C(=O)N[C@@H](CCCCN)C(=O)N[C@@H](Cc1ccc(O)cc1)C(=O)N[C@@H](CC(C)C)C(=O)N[C@@H](C)C(=O)N[C@@H](C)C(=O)N[C@H](C(=O)N[C@@H](CC(C)C)C(=O)NCC(=O)N[C@@H](CCCCN)C(=O)N[C@@H](CCCNC(=N)N)C(=O)N[C@@H](Cc1ccc(O)cc1)C(=O)N[C@@H](CCCCN)C(=O)N[C@@H](CCC(N)=O)C(=O)N[C@@H](CCCNC(=N)N)C(=O)N[C@H](C(=O)N[C@@H](CCCCN)C(=O)N[C@@H](CC(N)=O)C(=O)N[C@@H](CCCCN)C(N)=O)C(C)C)C(C)C)C(C)C)[C@@H](C)O (some centres undefined) (H-HSDGI[ξTic]TDSYSRYRKQMAVKKYLAAVLGKRYKQRVKNK-NH2) |
